3 sequences from article PMC11208914 (Biochemistry and Biophysics Reports, 2024) can be followed below.

Series [1] relates to HeLa cells. Briefly: CellTiter-Glo cell viability test, HeLa cells. In kind it is cell-based. An outline of the steps:
(§1)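 HMC3 or HeLa cells were grown in DMEM with L-glutamine, 10 % FCS and 1 % penicillin/streptomycin, then seeded at 10^4 cells/well. Peptide in ½ dilutions (100 to 1.5 μg/ml) was added for 2 h at 37 °C and 5 % CO2. Medium was then replaced with DMEM/10 % FCS for 24 h, with untreated cells as control. ATP was read by CellTiter-Glo luminescence, in triplicate.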

Series [2] deals with HMC3 cells. Put plainly: CellTiter-Glo cell viability test, HMC3 cells. It counts as cell-based. Particulars: Fig. 2; for cytotoxic effect on HMC3 cells at 100 μg/ml: about 100 μg/ml. The essentials:
as §1

The test system of series [3] is ZIKV PF13. In kind it is cell-based, Zika virus. Particulars: FACS; for reduction in infection: virus treated before infection of HMC3 cells. An outline of the steps:
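HMC3 cells were seeded at 4.10^4 cells/well the day before. ZIKV PF13 (MOI 1.5) was preincubated with ½ dilutions of peptide (50 to 3 μg/ml) for 1 h at 37 °C, then added to cells for 1.5 h at 37 °C before medium replacement; duplicates. Trypsinized cells were fixed and permeabilized (30 min, 4 °C), stained with 4G2 anti-envelope antibody (1/500) and Alexa488 secondary (1/1000), then analysed by flow cytometry.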

“Also recorded” adds a separate entry of the source. Where two headings read alike, the source gives them in different places.

For the sequence ALWKTLLKKVLKAAAKAALKAVLVGANA [K4K20S4], in series [1], the “viability of HeLa cells at 100 μg/ml” value is given as “approximately 1%”. The “concentration at which the peptide exhibits cytotoxicity to HeLa cells” value in series [1] (Fig. 3) is “around 25 μg/ml”. In series [2], the “concentration at which the peptide remained non-toxic to HMC3 cells” value is recorded as “about 12.5 μg/ml” and the “cytotoxic effect on HMC3 cells at 100 μg/ml” value (shortened to “cytotoxic effect on HMC3 cells”) is “exhibited cytotoxicity”. The reduction in infection entry in series [3] (3 μg/ml) was “Approximately 90%”.

As for “ALWKTLLKKVLKAAAKAALKAVLVGAKA [K4K20K27S4]”, in series [1], the “viability of HeLa cells at 100 μg/ml” value is listed as 18%. Also, the “concentration at which the peptide exhibits cytotoxicity to HeLa cells” value in series [1] (Fig. 3) was 50 µg/mL. Besides, in series [2], the “concentration at which the peptide remained non-toxic to HMC3 cells” value is “about 12.5 μg/ml” and the “cytotoxic effect on HMC3 cells” value is “exhibited cytotoxicity”. Moreover, in series [3] (6.25 μg/ml), the reduction in infection result is on record as “Approximately 90%”.

As to “GLKKKIKEVGKEAAKAAAKAAGKAALGAVSEAV [K3K4B2]”, the “cytotoxicity to HeLa cells” value in series [1] (even at high concentrations, Fig. 3) is “non-cytotoxic; also recorded: did not exhibit any toxic effects”. Also, the “cytotoxic effect on HMC3 cells” value in series [2] was “no cytotoxic effects”. For the same sequence, the “effect on ZIKV PF13 infection” value in series [3] (non-cytotoxic concentrations 50 to 3 μg/ml, HMC3 cells) is “increased the infection”.
